A selection: hits, their analogues and other compounds. The true share with any hit is near 2.9%.
CRFR2-BP ag: agonists of human CRF-binding protein/CRF-R2 receptor complex; activation, % at 13.2 µM; HEK293 CRF-R2/CRF-BP, calcium dye fluorescence (FLIPR); percent of saturating CRF peptide response; 350,000 compounds, 0.46% hits;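 active = activation of at least 50%, plus an integration ratio under a set limit after plate pattern correction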;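 note: plate controls were neutral control wells without compound for no effect and CRF at EC100 for full effect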
DDE Tn7 FP inh: disrupts Tn7 cyclic peptide binding to fibrin D-Dimer-E complex. FP displacement of FITC-Tn7 peptide from fibrin DD(E); 0% = median of compound wells per plate. inhibition, % at 8.3 µM. 370,000 compounds, 0.13% hits. AID 720508;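 active = inhibition above the mean of compounds falling within the control limits plus 3 SD of them, cut at about 14% in these data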;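 note: 0% = plate median of compound wells and 100% = 10 µM Aha-Tn7 peptide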
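Test system – human fibrin DD(E) · Times – 10 min preincubation, 3 h with tracer, room temperature · Detection – fluorescence polarization of the labelled Tn7 tracer · Measure – percent inhibition normalized to high-control wells · Benchmarks – high control wells with 10 µM unlabelled Aha-Tn7 peptide (full inhibition) · Repeats – singlicate testing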
NRP1-CendR mod: NRP-1/CendR interaction modulation; O14786; 360,000 compounds, 0.85% hits; AID 602438; FAM-RPARPAR peptide binding to NRP-1, fluorescence polarization; inhibition, % at 25 µM;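 active = inhibition or corrected inhibition above about 18%, plus a signal ratio from 0.5 to 1.5, limit read from the data, passing the limit was not always enough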
Target sequence (O14786 whole entry, looked up): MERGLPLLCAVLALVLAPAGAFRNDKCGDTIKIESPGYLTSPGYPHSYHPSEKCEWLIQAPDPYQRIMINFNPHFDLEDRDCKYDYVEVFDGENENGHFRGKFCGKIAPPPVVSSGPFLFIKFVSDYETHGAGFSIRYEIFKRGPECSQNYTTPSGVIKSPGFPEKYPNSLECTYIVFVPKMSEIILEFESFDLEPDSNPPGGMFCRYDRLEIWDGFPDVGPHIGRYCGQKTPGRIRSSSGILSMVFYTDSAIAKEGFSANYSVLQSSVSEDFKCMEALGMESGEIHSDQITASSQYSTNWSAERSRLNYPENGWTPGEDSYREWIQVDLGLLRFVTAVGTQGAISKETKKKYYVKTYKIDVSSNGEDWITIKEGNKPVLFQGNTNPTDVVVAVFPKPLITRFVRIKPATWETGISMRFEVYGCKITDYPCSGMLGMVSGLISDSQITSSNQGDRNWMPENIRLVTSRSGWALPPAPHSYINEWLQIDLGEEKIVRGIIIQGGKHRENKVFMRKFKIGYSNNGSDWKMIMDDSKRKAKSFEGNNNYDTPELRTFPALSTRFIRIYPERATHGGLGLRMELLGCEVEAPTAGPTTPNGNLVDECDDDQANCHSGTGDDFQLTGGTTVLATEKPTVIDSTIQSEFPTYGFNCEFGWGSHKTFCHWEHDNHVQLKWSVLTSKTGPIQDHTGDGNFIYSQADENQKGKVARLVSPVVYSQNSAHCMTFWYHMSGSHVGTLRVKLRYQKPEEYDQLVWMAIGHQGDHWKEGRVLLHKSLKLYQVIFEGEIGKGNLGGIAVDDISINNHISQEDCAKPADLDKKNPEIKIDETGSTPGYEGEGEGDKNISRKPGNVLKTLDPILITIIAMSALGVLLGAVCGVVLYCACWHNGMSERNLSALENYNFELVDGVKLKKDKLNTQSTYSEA
DDE Tn6 FP inh: inhibitors of Tn6 peptide binding to human fibrin DD(E); Fibrin DD(E) TRITC-Tn6 fluorescence polarization displacement; AID 720509; 370,000 compounds, 0.21% hits; inhibition, % at 8.3 µM;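 active = inhibition above a per-campaign cutoff: mean of compounds within control limits plus 3 SD, cut at about 15% in these data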;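 note: 0% = median of all compound wells on the plate and 100% = blocking peptide control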
proKLK7 act: proKLK7 (human) activation, primary screen; P49862; purified proKLK7, EDANS-DABCYL substrate fluorescence; 100% is mature enzyme control, 0% vehicle; activation, % at 7 µM; 370,000 compounds, 0.9% hits;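 active = activation above the mean of all tested compounds plus 3 SD, computed per campaign excluding outliers beyond control limits, cut at about 13% in these data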
CRFBP-R2 block: blocks CRF-induced signaling of the CRF-BP/CRF-R2 complex; HEK293 CRF-R2/CRF-BP, CRF-induced calcium fluorescence; inhibition, % at 11.8 µM; 350,000 compounds, 0.59% hits;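 active = inhibition of the ligand-induced calcium signal above about 50% at the single tested concentration, limit read from the data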
Numbers without * were called inactive; . = not tested or not shown.

SMILES	CRFR2-BP ag	DDE Tn7 FP inh	NRP1-CendR mod	DDE Tn6 FP inh	proKLK7 act	CRFBP-R2 block
COC(=O)c1cc2c(c3c4cc(OC)ccc4n(S(=O)(=O)c4cccc(C)c4)c13)C(=O)N(C)C2	.	12.5	.	7.5	-1.6	.
CC(C)CNC(=O)CN1c2cccc3cccc(c23)S1(=O)=O	0.8	-2.0	4.3	0.4	7.8	78.6*
COC(=O)[C@]12CCCCC=C1N(Cc1ccc(OC)cc1)C(=O)[C@@H]2CC(=O)NCCCN1CCCC1=O	.	0.7	.	-2.9	0.7	.
O=C(NCc1cc(C(F)(F)F)ccc1Cl)c1cccc2c1C(=O)c1ccc(N3CCC(Cc4ccccc4)CC3)cc1S2(=O)=O	73.0*	.	145.8	.	.	-26.7
CC(C)(C)OC(=O)N1O[C@H]2CC1[C@@H]1[C@@H]2N=NN1CCc1ccncc1	-2.2	0.5	22.9*	4.9	-0.1	-0.4
Cc1ccc(CC(=O)NCCCc2ccccc2)cc1	-4.5	-0.2	-8.1	-4.9	-0.3	59.6*
COc1ccc(/C=C2\SC(=S)N(C(Cc3ccccc3)C(=O)O)C2=O)cc1 (stereo not drawn)	-1.1	-4.0	-17.4	3.2	0.5	58.3*
Cc1ccc(S(=O)(=O)N2CCC(=O)N(C(COCc3cccc(C)c3)C(C)C)CC2)cc1 (stereo not drawn)	0.1	-4.4	24.4*	-1.6	0.6	-6.8
CCOc1ccc(N(CC(=O)Nc2c(C)n(C)n(-c3ccccc3)c2=O)S(=O)(=O)c2ccc3c(c2)N(C(=O)C2CCC2)CC3)cc1	.	-1.5	.	-3.8	0.3	.
COc1ccc(OC)c2c1C(=O)c1ccccc1C2=O	15.4	6.2	.	-1.0	0.0	35.1
CCCNC(=O)C1CC(=O)N(c2ccc(OCC)cc2)C1 (stereo not drawn)	-3.7	-9.7	10.3	-0.5	0.0	55.8*
CCC(C)NC(=O)CNc1nnnn1-c1ccccc1 (stereo not drawn)	.	-4.1	.	0.2	0.4	.
Cc1ccc(-c2cc(C(=O)NNC(=O)c3csc(N4CCOCC4)n3)c3ccccc3n2)cc1	0.1	-2.1	-73.1	0.3	-0.2	3.9
CCN1C(=O)/C(=C/C=C2/SCCN2C)SC1=S	59.2*	-13.9	-213.6	-0.4	-0.1	-18.2
CCN1/C(=C/c2ccc3cc(C)ccc3[n+]2CC)Sc2cc(C)c(C)cc21	183.8*	-12.8	-213.0	2.2	-0.3	-154.6
O=C(Nc1nnc(-c2ccccc2)o1)c1ccc(Cl)cc1	54.3*	-3.7	-4.1	-5.9	-0.1	72.8*
Cc1ccc(O)c(C(C)c2c[nH]c3ccccc23)c1 (stereo not drawn)	.	10.7	.	8.0	-0.2	.
CCOC(=O)c1cnc2c(C)cccc2c1NCc1ccco1	0.7	-5.3	19.6	0.9	0.3	-14.0
COc1cc(/C=C2\SC(=S)N(NC(=O)c3cccc(O)c3)C2=O)ccc1O	64.4*	-13.2	-213.2	-12.6	0.8	-61.6
CC(C(=O)NCC1CCCO1)N1C(=O)C2C3CC(C(Br)C3Br)C2C1=O (stereo not drawn)	-1.6	-2.2	19.1*	4.1	-0.1	4.3
CCc1cc(C(=O)OC)c(NC(=O)c2ccoc2C)s1	-1.5	1.3	39.3*	-6.4	0.1	-6.3
CSc1nc2cc(Cl)ccc2s1	-1.0	-6.4	11.9	-2.2	0.1	51.7*
Cc1cccc(C(=O)NC(=S)NNC(=O)c2ccccc2Cl)c1	152.2*	-1.4	0.8	-1.6	0.2	-1.9
Cc1ccc(OCn2c(=O)sc3ccccc32)cc1	-1.7	.	-13.6	.	.	55.0*
Cn1c(N)c(-c2ccccc2)c2ccc([N+](=O)[O-])cc2c1=O	123.2*	-9.3	-116.6	1.1	-0.2	-124.7
SMILES	CRFR2-BP ag	DDE Tn7 FP inh	NRP1-CendR mod	DDE Tn6 FP inh	proKLK7 act	CRFBP-R2 block
CCOc1ccc(-n2c(C)cc(/C=C3/C(=N)N4C(=NC3=O)SN=C4S(C)(=O)=O)c2C)cc1	1.7	1.8	-60.2	-0.8	0.1	93.1*
COc1ccc(N2CCN(C(=S)NCCc3ccccc3)CC2)cc1	-2.6	-5.6	1.4	9.8	0.1	-9.9
CCCCNC(=O)Cn1c(=O)oc2cc(S(=O)(=O)N3CC(C)CC(C)C3)ccc21 (stereo not drawn)	2.0	9.0	-4.8	6.3	0.2	-23.2
CC(CCN1CCC(C(O)(c2ccccc2)c2ccccc2)CC1)Oc1ccc(C#N)c(F)c1 (stereo not drawn)	.	-5.5	.	0.5	0.2	.
COC(=O)[C@]12C[C@H](CC(=O)N3CCSCC3)C(=O)N(Cc3ccc4c(c3)OCO4)C1=C[C@H](COCc1ccccc1)O[C@@H]2C	.	6.8	.	9.2	0.3	.
O=C(CCn1nnc(-c2cccs2)n1)N1CCOCC1	.	6.2	.	4.8	-0.3	.
Cc1cc(NS(=O)(=O)c2ccc(NC(=O)CSc3nnc(-c4ccco4)n3-c3ccc(Cl)cc3)cc2)nc(C)n1	.	-1.1	.	-4.7	0.2	.
COC(=O)c1cc(C)nc2c1c(C)nn2-c1ccccc1	-4.7	-3.1	-7.6	1.3	2.7	4.1
O=C1Nc2ccc(NS(=O)(=O)c3cccs3)c3cccc1c23	2.2	-3.1	-3.9	2.0	1.2	-10.8
CC(=O)N1N=C(c2c(-c3ccccc3)c3cc(C)ccc3[nH]c2=O)CC1c1ccco1 (stereo not drawn)	-1.8	3.9	-2.7	-7.7	0.6	-23.8
Cc1ccc(-n2cccc2/C=C2/C(=N)N3C(=NC2=O)SN=C3S(C)(=O)=O)cc1Cl	0.9	-7.7	-99.2	-20.3	2.1	50.3*
COc1ccc(CNC(=O)c2ccccc2[N+](=O)[O-])cc1	0.6	.	26.2*	.	.	-1.9
C=CCN(C)CC#Cc1ccc(OC)cc1	.	4.3	.	-2.2	-0.1	.
O=C(Nc1ccc(Cl)cc1)c1cccc(S(=O)(=O)Nc2ccccn2)c1	-1.8	4.2	14.6	-16.1	0.3	2.9
CC(C(=O)Nc1sccc1C(N)=O)N1C(=O)C2CC=CCC2C1=O (stereo not drawn)	-3.4	-1.2	5.4	1.7	0.0	63.2*
COc1ccc2ccccc2c1CNCCCN1CCOCC1	-2.0	11.4	0.0	1.8	-0.3	66.7*
Cc1ccc(OCC(=O)NNC(=S)NC(=O)C(C)(C)C)c(Br)c1	84.5*	-5.5	10.0	4.3	0.0	-18.5
COC(=O)[C@]12C[C@H](CC(=O)NCCCCc3ccccc3)C(=O)N(CCC3=CCCCC3)C1=C[C@H](C(C)(C)C)O[C@@H]2C	.	1.8	.	5.1	-0.5	.
